Test results from ChEMBL document CHEMBL4229349, “Challenging clinically unresponsive medullary thyroid cancer: Discovery and pharmacological activity of novel RET inhibitors” (Eur J Med Chem, 2018).

Tests used:
[1] = Metabolic stability in human liver microsomes assessed as parent compound remaining at 1 uM after 15 mins in presence of NADPH by HPLC-MS/MS analysis; type: ADME, microsome; conditions: read-out: Stability
How it was run: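 The compound was incubated at 1 µM with human liver microsomes for 15 min, and the percentage of parent compound remaining was measured.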

[2] = Metabolic stability in human plasma assessed as parent compound remaining at 1 uM after 1 hr by HPLC-MS/MS analysis; type: ADME, cell-free; conditions: read-out: Stability
How it was run: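 The compound was incubated in human plasma for 1 h, and stability was expressed as the percentage of parent compound remaining.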

## Clc1ccc(SCc2n[nH]c(-c3ccc(Cl)cc3)n2)cc1
[1]
  remaining at […], 1 µM: 40%
[2]
  remaining at 1 h, 1 µM: 85%
